Experimental data published in ChEMBL document CHEMBL1129609, “Synthesis and antiviral activity evaluation of some new aminoadamantane derivatives. 2” (1996).
≈ marks a conversion by molar mass, not a printed value.

How the values were obtained:
[1] = tested on: Human immunodeficiency virus 2; assay: Antiviral activity against HIV-2 virus infected CEM cell lines.; assay type: functional, CCRF-CEM
[2] = tested on: CCRF-CEM; assay: Cytotoxicity against CEM cell lines.; assay type: functional; details: Homo sapiens
[3] = tested on: Human immunodeficiency virus 1; assay: Antiviral activity against HIV-1 virus infected CEM cell lines.; assay type: functional, CCRF-CEM
[4] = tested on: Human alphaherpesvirus 1; assay: Antiviral activity against HSV-1 virus infected HEF cell lines.; assay type: functional
Outline: (§1)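 Human embryonic fibroblasts, from embryonic lung or embryonic skin-muscle, infected with the virus. Endpoint is the minimum inhibitory concentration that reduces virus-induced cytopathicity by 50%. Values are averages of at least two separate experiments.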

[5] = tested on: Human alphaherpesvirus 2; assay: Antiviral activity against HSV-2 virus infected HEF cell lines.; assay type: functional; outline: as §1
[6] = tested on: Human alphaherpesvirus 1; assay: Antiviral activity against TK-HSV-1 virus infected HEF cell lines.; assay type: functional; outline: as §1
[7] = tested on: HEF; assay: Effects on cell morphology of HEF cell lines.; assay type: functional; details: Homo sapiens
Outline: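 Human embryonic skin-muscle fibroblasts were examined under the microscope for changes in normal cell morphology. The value is the minimum concentration causing a microscopically detectable alteration, averaged from at least two separate experiments.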

[8] = tested on: Vaccinia virus; assay: Antiviral activity against vaccinia virus infected HEF cell lines.; assay type: functional; details: Orthopoxvirus vaccinia; outline: as §1
[9] = tested on: Enterovirus C; assay: Antiviral activity against polio 1 virus infected HeLa cell lines.; assay type: functional
Outline: (§2)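 Vero (African green monkey kidney), HeLa (human epithelial) or HEL (human embryonic lung) cell monolayers infected with the virus. Readout is the minimum inhibitory concentration that reduces virus-induced cytopathicity by 50%. Values are averages of at least two separate experiments.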

[10] = tested on: Vesicular stomatitis virus; assay: Antiviral activity against vesicular stomatitis virus infected HeLa cell lines.; assay type: functional; outline: as §2
[11] = tested on: Coxsackievirus B4; assay: Antiviral activity against Coxsackie B4 virus infected HeLa cell lines.; assay type: functional; details: Enterovirus B; outline: as §2
[12] = tested on: Human betaherpesvirus 5; assay: Antiviral activity against HCMV virus infected HEL cell lines.; assay type: functional; outline: as §2
[13] = tested on: Human alphaherpesvirus 3; assay: Antiviral activity against TK+VZV virus infected HEL cell lines.; assay type: functional; outline: as §2
[14] = tested on: Human alphaherpesvirus 3; assay: Antiviral activity against TK-VZV virus infected HEL cell lines.; assay type: functional; outline: as §2
[15] = tested on: HEL; assay: Inhibition of HEL cell proliferation.; assay type: functional; details: Homo sapiens
Outline: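 Human embryonic lung fibroblasts were used for the proliferation assay. The value is the concentration that reduces cell proliferation by 50%, averaged from at least two separate experiments.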

[16] = tested on: MDCK; assay: Antiviral activity tested against influenza A,H1N1 virus infected MDCK cell lines.; assay type: functional; details: Canis lupus familiaris
[17] = Antiviral activity against influenza A,H3N2 virus infected MDCK cell lines.; assay type: functional
[18] = tested on: Influenza B virus; assay: Antiviral activity against influenza B virus infected MDCK cell lines.; assay type: functional
[19] = tested on: MDCK; assay: Antiviral activity of compound was tested against morphology virus infec+ted MDCK cell lines.; assay type: functional; details: Canis lupus familiaris
[20] = tested on: Semliki Forest virus; assay: Antiviral activity against Semliki forest virus infected Vero cell lines.; assay type: functional; outline: as §2
[21] = tested on: Coxsackievirus B4; assay: Antiviral activity against Coxsackie B4 virus infected vero cell lines.; assay type: functional; details: Enterovirus B; outline: as §2
[22] = tested on: Vero; assay: Effects on cell morphology of Vero cell lines.; assay type: functional; details: Chlorocebus sabaeus
Outline: (§3)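 HeLa (human epithelial) or Vero (African green monkey kidney) cells were examined under the microscope for changes in normal morphology. The value is the minimum concentration causing a detectable alteration, averaged from at least two separate experiments.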

[23] = tested on: Human respirovirus 3; assay: Antiviral activity against parainfluenza 3 virus infected Vero cell lines.; assay type: functional; outline: as §2
[24] = tested on: Mammalian orthoreovirus 1; assay: Antiviral activity against Reo 1 virus infected vero cell lines.; assay type: functional; outline: as §2
[25] = tested on: Sindbis virus; assay: Antiviral activity against sindbis virus infected Vero cell lines.; assay type: functional; outline: as §2
[26] = Antiviral activity against influenza A,H2N2 virus infected MDCK cell lines.; assay type: functional
[27] = tested on: HeLa; assay: Effects on cell morphology of HeLa cell lines.; assay type: functional; details: Homo sapiens; outline: as §3
[28] = tested on: Vesicular stomatitis virus; assay: Antiviral activity against vesicular stomatitis virus infected HEF cell lines.; assay type: functional; outline: as §1

Structure (SMILES) | MIC50 [1] [µg/mL] | MIC50 [2] [µg/mL] | MIC50 [3] [µg/mL] | MIC50 [4] [µg/mL] | MIC50 [5] [µg/mL] | MIC50 [6] [µg/mL] | MIC50 [7] [µg/mL] | MIC50 [8] [µg/mL] | MIC50 [9] [µg/mL] | MIC50 [10] [µg/mL] | MIC50 [11] [µg/mL] | MIC50 [12] [µg/mL] | MIC50 [13] [µg/mL] | MIC50 [14] [µg/mL] | MIC50 [15] [µg/mL] | MIC50 [16] [µg/mL] | MIC50 [17] [µg/mL] | MIC50 [19] [µg/mL] | MIC50 [26] [µg/mL] | MIC50 [28] [µg/mL] | other results
CCN1CCCCC12C1CC3CC(C1)CC2C3 (stereo not given) | > 200 | > 200 | 200 (≈ 857 µM) | > 200 | > 200 | > 200 | 100 (≈ 428 µM) | > 200 | > 400 | > 400 | > 400 | > 50 | > 50 | > 50 | > 50 | 4.4 (≈ 18.9 µM) | > 65 | > 250 | 31 (≈ 133 µM) | > 200 | MIC50 [18]: > 80 µg/mL; MIC50 [20]: > 400 µg/mL; MIC50 [21]: > 400 µg/mL; MIC50 [22]: > 400 µg/mL; MIC50 [23]: > 400 µg/mL; MIC50 [24]: > 400 µg/mL; MIC50 [25]: > 400 µg/mL; MIC50 [27]: > 400 µg/mL
C1CCC2(C1)CCCN2CC12CC3CC(CC(C3)C1)C2 | > 40 | 59 (≈ 216 µM) | > 40 | > 40 | > 40 | > 40 | 100 (≈ 366 µM) | > 40 | > 100 | > 100 | > 100 | > 50 | 32 (≈ 117 µM) | 20 (≈ 73.1 µM) | > 50 | > 150 | > 47 | > 250 | > 60 | > 100 | MIC50 [18]: > 100 µg/mL; MIC50 [20]: > 100 µg/mL; MIC50 [21]: > 100 µg/mL; MIC50 [22]: > 400 µg/mL; MIC50 [23]: > 100 µg/mL; MIC50 [24]: > 100 µg/mL; MIC50 [25]: > 100 µg/mL; MIC50 [27]: 200 µg/mL (≈ 731 µM)
CN1CCCCC12C1CC3CC(C1)CC2C3 (stereo not given) | > 200 | > 200 | 115 (≈ 524 µM) | > 200 | > 200 | > 200 | 100 (≈ 456 µM) | > 200 | > 400 | > 400 | > 400 | > 50 | > 50 | > 50 | > 50 | 6.2 (≈ 28.3 µM) | 45 (≈ 205 µM) | > 250 | 0.58 (≈ 2.64 µM) | > 200 | MIC50 [18]: 60 µg/mL (≈ 274 µM); MIC50 [20]: > 400 µg/mL; MIC50 [21]: > 400 µg/mL; MIC50 [22]: > 400 µg/mL; MIC50 [23]: > 400 µg/mL; MIC50 [24]: > 400 µg/mL; MIC50 [25]: > 400 µg/mL; MIC50 [27]: > 400 µg/mL
CC1(C)CCCN1CC12CC3CC(CC(C3)C1)C2 | > 40 | 99 (≈ 400 µM) | > 40 | > 40 | > 40 | > 40 | 100 (≈ 404 µM) | > 40 | > 200 | 100 (≈ 404 µM) | > 200 | > 50 | > 50 | > 50 | > 50 | > 150 | > 87 | > 250 | 35 (≈ 141 µM) | > 40 | MIC50 [18]: > 100 µg/mL; MIC50 [20]: > 200 µg/mL; MIC50 [21]: > 200 µg/mL; MIC50 [22]: > 400 µg/mL; MIC50 [23]: > 200 µg/mL; MIC50 [24]: > 200 µg/mL; MIC50 [25]: > 200 µg/mL; MIC50 [27]: > 400 µg/mL
CNC1(C23CC4CC(CC(C4)C2)C3)CCCC1 | > 8 | 49 (≈ 210 µM) | > 8 | > 10 | > 10 | > 10 | 40 (≈ 171 µM) | > 10 | > 40 | > 40 | > 40 | > 20 | > 20 | > 20 | > 50 | 59 (≈ 253 µM) | > 60 | > 250 | 9 (≈ 38.6 µM) | > 10 | MIC50 [18]: > 80 µg/mL; MIC50 [20]: > 100 µg/mL; MIC50 [21]: > 100 µg/mL; MIC50 [22]: > 400 µg/mL; MIC50 [23]: > 100 µg/mL; MIC50 [24]: > 100 µg/mL; MIC50 [25]: > 100 µg/mL; MIC50 [27]: > 100 µg/mL
Nc1nc2c(ncn2COC(CO)CO)c(=O)[nH]1 [GANCICLOVIR] | – | – | – | > 200 | 0.002 (≈ 0.00784 µM) | 0.02 (≈ 0.0784 µM) | > 100 | > 100 | – | – | – | 0.7 (≈ 2.74 µM) | – | – | – | – | – | – | – | > 100 | –
NC12CC3CC(CC(C3)C1)C2 [AMANTADINE] | – | – | – | – | – | – | – | – | – | – | – | – | – | – | – | 48 (≈ 317 µM) | – | > 250 | 0.8 (≈ 5.29 µM) | – | –
